The species entered for experiment [1] is Mus musculus. Description: Percent of maximum response was tested for its ability to act as B-cell mitogens (mitogenicity). The class given is functional. The procedure, abridged:
(§1)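 CBA/CaJ mouse spleen cells (1 × 10⁵/0.2 mL) exposed to graded compound concentrations, dissolved in water or DMSO and diluted in medium, for 24 h. [³H]thymidine then added for a further 24 h; incorporation by scintillation counting. ED50 and maximal response expressed relative to a concurrently run standard (loxoribine in most cases).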

For experiment [2], the system named is YAC-1. Kind of experiment: Stimulation of natural killer (NK) response in Yac-1 cell line (mouse, lymphoma). The class given is functional. The following applies: read-out: ED50 (the source's name).
For experiment [3], the species on record is Mus musculus. Description: Augment antibody response of B cells to sheep red blood cell (SRBC) challenge (adjuvanticity). The class given is functional. As to conditions: read-out: ED50 (the source's name). The method, boiled down:
(§2)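 CBA/CaJ spleen cells depleted of T cells with anti-T cell monoclonal antibody (1:1000, 30 min, 4 °C) then complement (37 °C, 45 min). Cultured ± 0.1% SRBC antigen in serum-containing medium with compound from zero to 10⁻³ M for 4 d. Plaque-forming cells counted in agarose with guinea pig complement. ED50 and maximal response relative to a concurrent standard.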

In experiment [4] the test system is YAC-1. Description: Percent of maximum response was tested for its ability to stimulate the natural killer response in murine in vitro cell assays. The class given is functional, Mus musculus.
The species entered for experiment [5] is Mus musculus. Description: Percent of maximum response was tested to augment the antibody response of B cells to sheep red blood cell challenge. It counts as functional. The method, boiled down: as §2
Experiment [6] is filed under the species Mus musculus. Kind of experiment: Ability to act as B-cell mitogens. The following applies: read-out: ED50 (the source's name). It counts as functional. The procedure, abridged:
as §1

Regarding `C=CCn1c(=S)n(C2OC(COC(C)=O)[C@@H](OC(C)=O)[C@H]2OC(C)=O)c2nc(NC(C)=O)nc(O)c21` (stereo partly specified), the Max response in the experiment filed under Mus musculus [1] was determined as 134%; with YAC-1 [4] it was 77%; in the experiment listed under Mus musculus [5], 60%. Besides, the EC50 in the experiment on YAC-1 [2] was found to be 5 µM; in the experiment filed under Mus musculus [3] it was 7 µM; in the experiment filed under Mus musculus [6], 295 µM.

With `Nc1nc(O)c2c(n1)n(C1OC(CO)[C@@H](O)[C@H]1O)c(=O)n2CCCl` (stereo partly specified), the EC50 in the experiment with YAC-1 [2] was found to be 19 µM; in the experiment listed under Mus musculus [3], 4 µM. The Max response was found to be 83% in the experiment with YAC-1 [4] and 101% in the experiment filed under Mus musculus [5].

Turning to `CC1(C)O[C@@H]2[C@H](O1)[C@@H](CO)O[C@H]2n1c(=O)n(C/C=C/c2ccccc2)c2c(O)nc(N)nc21`, the Max response in the experiment filed under Mus musculus [1] is 10%; in the experiment filed under Mus musculus [5] it was 16%.

Turning to `C=CCn1c(=S)n(C2OC(COC(C)=O)[C@H]3OC(C)(C)O[C@@H]23)c2nc(N)nc(O)c21` (stereo partly specified), the Max response in the experiment filed under Mus musculus [1] is 20%; in the experiment with YAC-1 [4], 30%; in the experiment filed under Mus musculus [5], 141%. In addition, the EC50 with YAC-1 [2] turned out to be 30 µM; in the experiment listed under Mus musculus [3] it was 50 µM; in the experiment filed under Mus musculus [6], 50 µM.

With `Nc1nc(O)c2c(n1)n(C1OC(CO)[C@@H](O)[C@H]1O)c(=O)n2CC(O)CO` (stereo partly specified), the EC50 in the experiment listed under Mus musculus [3] came out at 45 µM. In the experiment filed under Mus musculus [5], the Max response is recorded as 136%.

With `Nc1nc(O)c2c(n1)n(C1OC(CO)[C@@H](O)[C@H]1O)c(=O)n2Cc1ccc(Cl)cc1` (stereo partly specified), the EC50 in the experiment on YAC-1 [2] is 180 µM; in the experiment listed under Mus musculus [3], 14 µM. Moreover, the figures for the Max response in the experiment with YAC-1 [4] and in the experiment listed under Mus musculus [5] were 27% and 15%, respectively.

As for `COc1ccc(CCNCC(O)Cn2c(=O)n(C3OC(CO)[C@@H](O)[C@H]3O)c3nc(N)nc(O)c32)cc1OC` (stereo partly specified), the Max response in the experiment listed under Mus musculus [5] came out at 3%.

With `CN(C)CCCn1c(=O)n(C2OC(CO)[C@@H](O)[C@H]2O)c2nc(N)nc(O)c21` (stereo partly specified), the Max response in the experiment filed under Mus musculus [1] is 63%; in the experiment filed under Mus musculus [5], 83%. Further, the EC50 worked out at 194 µM in the experiment filed under Mus musculus [3] and 820 µM in the experiment filed under Mus musculus [6].

Take `C=CCSc1nc2c(O)nc(N)nc2n1C1OC(CO)[C@@H](O)[C@H]1O` (stereo partly specified): the Max response in the experiment filed under Mus musculus [1] is reported as 57%; in the experiment listed under Mus musculus [5] it was 107%. The EC50 in the experiment filed under Mus musculus [3] was 107 µM; in the experiment filed under Mus musculus [6], 485 µM.

Turning to `C=CCn1/c(=N\C#N)n([C@H]2OC(CO)[C@@H](O)[C@H]2O)c2nc(N)nc(O)c21` (stereo partly specified), the EC50 in the experiment listed under Mus musculus [3] was 156 µM. Also, in the experiment filed under Mus musculus [5], the Max response came to 85%.

With `Cn1c(=O)n(C2OC(CI)[C@@H](O)[C@H]2O)c2nc(N)nc(O)c21` (stereo partly specified), the Max response stood at 4% in the experiment listed under Mus musculus [1] and 32% in the experiment listed under Mus musculus [5]. In addition, in the experiment listed under Mus musculus [6], the EC50 amounted to 52 µM.

With `NCC(O)Cn1c(=O)n(C2OC(CO)[C@@H](O)[C@H]2O)c2nc(N)nc(O)c21` (stereo partly specified), the EC50 in the experiment filed under Mus musculus [3] is 28 µM. The same molecule displayed a Max response in the experiment listed under Mus musculus [5] of 110%.

`C=CCn1c(=S)n(COCCO)c2nc(N)nc(O)c21`: the Max response was 7% in the experiment listed under Mus musculus [1], 28% with YAC-1 [4] and 9% in the experiment listed under Mus musculus [5]. Besides, the results for the EC50 with YAC-1 [2], in the experiment filed under Mus musculus [3] and in the experiment filed under Mus musculus [6] were 55 µM, 14 µM and 13 µM, respectively.

On to `C=CCn1c(=O)n(C2CN(C(c3ccccc3)c3ccccc3)CC(CO)O2)c2nc(N)nc(O)c21` (stereo unspecified), for which the EC50 in the experiment with YAC-1 [2] was 12 µM. In the experiment on YAC-1 [4], this molecule came in with a Max response of 46%.

The molecule `CCCCCCn1c(=O)n(C2OC(CO)[C@@H](O)[C@H]2O)c2nc(N)nc(O)c21` (stereo partly specified) yielded a Max response in the experiment filed under Mus musculus [1] of 11%. Moreover, in the experiment filed under Mus musculus [6], the EC50 worked out at 600 µM.

Consider `C=CCn1c(=O)n(CCC(COCc2ccccc2)COCc2ccccc2)c2nc(N)nc(O)c21`, for which the EC50 in the experiment listed under Mus musculus [3] is 7 µM. Besides, in the experiment listed under Mus musculus [5], the Max response worked out at 68%.

Take `C=CCn1c(=S)n(C2OC(CO)[C@@H](O)[C@H]2O)c2nc(N)nc(O)c21` (stereo partly specified): the Max response in the experiment listed under Mus musculus [1] was 151%; in the experiment filed under Mus musculus [5], 100%. For the same molecule, the EC50 in the experiment filed under Mus musculus [3] turned out to be 1 µM; in the experiment filed under Mus musculus [6] it was 20 µM.

For the molecule `Nc1nc(O)c2c(n1)n(C1OC(CO)[C@@H](O)[C@H]1O)c(=O)n2Cc1ccccc1` (stereo partly specified), the EC50 in the experiment listed under Mus musculus [3] came to 6 µM. Moreover, the Max response in the experiment filed under Mus musculus [5] is listed as 110%.

For `Nc1nc(O)c2c(n1)n(C1OC(CO)[C@@H](O)[C@H]1O)c(=O)n2CC(O)CSc1ccccc1` (stereo partly specified), the EC50 in the experiment filed under Mus musculus [3] came out at 142 µM. In the experiment listed under Mus musculus [5], this molecule displayed a Max response of 12%.

With `C=CCn1c(=[Se])n(C2OC(CO)[C@@H](O)[C@H]2O)c2nc(N)nc(O)c21` (stereo partly specified), the Max response came out at 107% in the experiment listed under Mus musculus [1] and 70% in the experiment listed under Mus musculus [5]. In addition, the EC50 came out at 15 µM in the experiment listed under Mus musculus [3] and 118 µM in the experiment filed under Mus musculus [6].

In the case of `CCCCn1c(=O)n(C2OC(CO)[C@@H](O)[C@H]2O)c2nc(N)nc(O)c21` (stereo partly specified), the Max response in the experiment listed under Mus musculus [1] is reported as 70%; in the experiment filed under Mus musculus [5], 86%. The EC50 in the experiment listed under Mus musculus [3] was 11 µM; in the experiment filed under Mus musculus [6], 100 µM.

For `COc1ccc(Cn2c(=O)n(C3OC(CO)[C@@H](O)[C@H]3O)c3nc(N)nc(O)c32)cc1` (stereo partly specified), the Max response worked out at 14% in the experiment listed under Mus musculus [1] and 44% in the experiment filed under Mus musculus [5]. For the same molecule, the EC50 in the experiment filed under Mus musculus [3] was determined as 135 µM; in the experiment filed under Mus musculus [6] it was 2400 µM.

`C=CCn1c(=O)n(CCCCCCCC)c2nc(N)nc(O)c21`: the EC50 in the experiment filed under Mus musculus [3] amounted to 37 µM. This molecule also had a Max response in the experiment filed under Mus musculus [5] of 130%.

On to `Nc1nc(O)c2c(n1)n(C1OC(CO)[C@@H](O)[C@H]1O)c(=O)n2CC(O)CN1CCN(c2ccc(F)cc2)CC1` (stereo partly specified), for which the Max response in the experiment listed under Mus musculus [5] is 16%.

For the molecule `C=CCn1c(=O)n(Cc2ccccc2)c2nc(N)nc(O)c21`, the EC50 in the experiment filed under Mus musculus [3] was 5 µM. The molecule further yielded a Max response in the experiment listed under Mus musculus [5] of 25%.

Turning to `Nc1nc(O)c2nc(S)n([C@@H]3O[C@H](CO)[C@@H](O)[C@H]3O)c2n1`, the Max response in the experiment filed under Mus musculus [1] and in the experiment filed under Mus musculus [5] was 100% throughout. The EC50 in the experiment listed under Mus musculus [3] was 50 µM; in the experiment listed under Mus musculus [6] it was 532 µM.

For the molecule `Cn1c(=O)n([C@@H]2O[C@H](CO)[C@H]3OC(C)(C)O[C@H]32)c2nc(N)nc(O)c21`, the Max response in the experiment filed under Mus musculus [1] is 17%; in the experiment listed under Mus musculus [5], 193%. Also, the EC50 in the experiment filed under Mus musculus [3] turned out to be 168 µM.

For `C=CCn1c(=O)n([C@@H]2O[C@H](CO)[C@H]3OC(CCC)(CCC)O[C@H]32)c2nc(N)nc(O)c21`, the Max response in the experiment listed under Mus musculus [1] is recorded as 38%; in the experiment on YAC-1 [4], 56%; in the experiment filed under Mus musculus [5], 123%. In addition, the EC50 in the experiment on YAC-1 [2] is 11 µM; in the experiment listed under Mus musculus [3], 4 µM.

Take `CCOC(=O)Cn1c(=O)n(C2OC(CO)[C@@H](O)[C@H]2O)c2nc(N)nc(O)c21` (stereo partly specified): the Max response in the experiment filed under Mus musculus [1] turned out to be 58%; in the experiment filed under Mus musculus [5], 86%. Besides, the results for the EC50 in the experiment listed under Mus musculus [3] and in the experiment listed under Mus musculus [6] were 48 µM and 630 µM, respectively.

For `[N-]=[N+]=NCC(O)Cn1c(=O)n(C2OC(CO)[C@@H](O)[C@H]2O)c2nc(N)nc(O)c21` (stereo partly specified), the EC50 in the experiment listed under Mus musculus [3] came to 39 µM. For the same molecule, the Max response in the experiment filed under Mus musculus [5] is listed as 91%.

Consider `CCn1c(=O)n(C2OC(CO)[C@@H](O)[C@H]2O)c2nc(N)nc(O)c21` (stereo partly specified), for which the Max response in the experiment filed under Mus musculus [1] and in the experiment listed under Mus musculus [5] was 82% each time. Besides, the EC50 in the experiment listed under Mus musculus [3] turned out to be 15 µM.

Regarding `C=CCn1c(=S)n(C2OC(COC(C)=O)[C@@H](OC(C)=O)[C@H]2OC(C)=O)c2nc(N)nc(O)c21` (stereo partly specified), the Max response in the experiment listed under Mus musculus [1] amounted to 96%; in the experiment filed under Mus musculus [5], 141%. Besides, the figures for the EC50 in the experiment listed under Mus musculus [3] and in the experiment listed under Mus musculus [6] were 5 µM and 34 µM, respectively.

As for `Nc1nc(O)c2c(n1)n(C1OC(CO)[C@@H](O)[C@H]1O)c(=O)n2C/C=C/c1ccccc1` (stereo partly specified), the Max response in the experiment listed under Mus musculus [1] is on record as 5%; in the experiment listed under Mus musculus [5], 73%. For the same molecule, the EC50 was 103 µM in the experiment listed under Mus musculus [3] and 4500 µM in the experiment filed under Mus musculus [6].

These data come from ChEMBL document CHEMBL1127795, “Small-molecule immunostimulants. Synthesis and activity of 7,8-disubstituted guanosines and structurally related compounds” (1994).
